Autophagy HCS = autophagy modulation, high-content screen; MEF GFP-LC3 puncta imaging; test concentration mostly 10 µM; calls only at 10 µM (by protocol); 0.98% of 190,000 active; AID 463193;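 active = percentage of spot-positive cells more than 3 SD above its plate mean, without a fluorescence outlier flag or 80% toxicity; inconclusive = no clear call, values can overlap the other calls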
Insulin prom up = MIN6 insulin promoter up-regulation | z-score at 5 µM | MIN6 insulin promoter-GFP reporter, high-content imaging; active compounds read high | 0.3% of 190,000 active;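 active = z-score above 3 at 5 µM with at least 500 cells counted in the well; inconclusive = wells under 500 cells, flagged as cytotoxic or low count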
MT stabilize HCS = microtubule stabilization, imaging screen; HeLa tubulin immunostaining HCS, 24 h; share of cells brighter than vehicle mean+2SD; 0.83% of 200,000 active; % tubulin-high responders, % at 10 µM;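 active = plate Z-score above 3 for both tubulin-high and condensed-nucleus cell shares, with cell loss under 80%, at 10 µM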;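 also: anti alpha tubulin signal scored within the nucleus-defined area of each cell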
bCat nuc transl = modulators of beta-catenin nuclear translocation | HeLa beta-catenin nuclear translocation, immunofluorescence imaging | 0.3% of 190,000 active | nuclear translocation activity, % at 5 µM;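 active = nuclear translocation activity above 50% at 5 µM, with a well cell count of 50 or more; inconclusive = wells under 50 cells across six images, flagged as toxic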;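 also: per-cell ratio of nuclear to cytoplasmic median beta-catenin stain intensity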
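assay system = human HeLa cells, endogenous beta-catenin | times = compound treatment 24 h, 37°C, 5% CO2 | detection = Anti-beta-catenin immunofluorescence on PFA-fixed, Triton-permeabilized cells, DAPI nuclei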
Wee1 degr inh = blocks degradation of human Wee1 kinase | 1.2% of 220,000 active | HeLa Luc-Wee1K328M stability, luciferase luminescence; 100% = proteasome inhibitor MG132 effect | P30291 | reporter increase, % at 5 µM;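 active = activation above the mean of all tested compounds plus 3 SD, set per screening run, cut at about 8.8% in these data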;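 also: cells exposed to compound for 20 h before luminescence read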
Target sequence (P30291 whole entry K328M): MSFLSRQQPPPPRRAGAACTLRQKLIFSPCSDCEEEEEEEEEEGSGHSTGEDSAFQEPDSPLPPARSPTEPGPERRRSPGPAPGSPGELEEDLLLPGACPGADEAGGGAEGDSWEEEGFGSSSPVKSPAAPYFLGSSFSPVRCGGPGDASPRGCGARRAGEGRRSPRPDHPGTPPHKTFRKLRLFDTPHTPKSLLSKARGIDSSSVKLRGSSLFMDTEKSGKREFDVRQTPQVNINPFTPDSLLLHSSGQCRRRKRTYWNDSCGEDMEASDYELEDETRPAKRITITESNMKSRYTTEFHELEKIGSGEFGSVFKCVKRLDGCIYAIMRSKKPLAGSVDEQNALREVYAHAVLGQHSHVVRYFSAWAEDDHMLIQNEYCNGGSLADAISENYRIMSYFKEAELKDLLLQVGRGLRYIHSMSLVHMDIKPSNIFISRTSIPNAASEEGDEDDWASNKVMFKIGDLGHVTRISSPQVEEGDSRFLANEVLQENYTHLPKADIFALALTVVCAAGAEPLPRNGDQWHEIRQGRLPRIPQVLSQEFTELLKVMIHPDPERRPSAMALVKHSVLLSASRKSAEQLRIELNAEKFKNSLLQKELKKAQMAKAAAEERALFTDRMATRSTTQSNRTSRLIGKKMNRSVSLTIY
Hits are given with their value; 0 = inactive; ? = inconclusive; - = no result shown; + = active, no number. This is a sample that favours compounds with a hit; in the whole collection about 2.9% have one here.

SMILES	Autophagy HCS	Insulin prom up	MT stabilize HCS	bCat nuc transl	Wee1 degr inh
COc1cccc2sc(Nc3nc(-c4ccncc4)cs3)nc12	0	0	22.5	54.7	0
Nc1nc(N)nc(COc2ccccc2)n1	0	0	0	0	9.4
NS(=O)(=O)c1ccc(CNC(=S)NCc2ccc(Cl)cc2)cc1	0	0	11.1	0	0
CN(NC(=O)c1ccc(Cl)cc1)c1nc(-c2ccccc2)nnc1C(F)(F)F	0	0	0	0	0
Cc1ccc(-c2cc(C(=O)N/N=C/c3ccco3)[nH]n2)cc1	0	0	0	0	0
CCOCCCNC(=O)C(NC(=O)c1ccc2c(c1)OCO2)c1ccccc1 (stereo not given)	+	0	0	0	0
CCOc1ccc(N2C(=O)CC(NCCNc3ccc(C(=O)c4cccs4)cc3)C2=O)cc1 (stereo not given)	0	0	0	0	0
Cc1cc(C)c2nc(N3CCCC(C(=O)NCCCN4CCOCC4)C3)sc2c1 (stereo not given)	0	0	0	0	0
CCOCCCNS(=O)(=O)c1ccc(Br)cc1	0	0	0	-	0
COc1cccc2sc(NN)nc12	0	-	0	0	0
CCc1ccccc1N(C)S(=O)(=O)c1ccc2[nH]cc(C(=O)O)c(=O)c2c1	0	0	0	0	9.5
COC(=O)c1ccc(NC(=O)Cn2c(-c3nonc3N)nc3ccccc32)cc1	0	0	0	0	0
CCCc1ccc(C(=O)NNc2ccccc2F)cc1	-	0	-	0	9.3
O=[N+]([O-])c1cccc(P(=O)(O)c2cccc([N+](=O)[O-])c2)c1	-	0	-	0	25
O=C(COC(=O)c1c2c(nc3ccccc13)/C(=C/c1ccco1)CC2)NC1CCCC1	0	0	0	0	0
Cc1ccc(Cc2nc(-c3ccncc3)no2)cc1	0	0	0	0	9.7
CCn1c(Cn2nnc(-c3ccccc3)n2)nnc1SCC(=O)Nc1ccc(C(C)=O)cc1	0	4.86	0	0	0
CC1=C(C(=O)OCc2ccc3c(c2)OCO3)C(c2ccc(Cl)cc2)NC(=O)N1 (stereo not given)	0	0	15.8	0	0
COc1ccc(CCCc2nc3ccccc3[nH]2)cc1	-	0	-	0	9.9
CCOC(=O)c1cnc2ccc(C(=O)OC)cc2c1Nc1ccc2c(c1)OCCO2	+	-	0	-	0
COc1ccc(C(=O)N2CCN(c3ccccn3)CC2)cc1[N+](=O)[O-]	0	0	0	0	0
N#CC1=C(SCC(=O)Nc2nccs2)NC(=O)CC1c1ccccc1 (stereo not given)	0	0	40	-	0
N/C(=N\OC(=O)C(c1ccccc1)c1ccccc1)c1ccccn1	0	-	0	0	0
COCCNC(=O)/C=C/c1c(Cl)cccc1Cl	0	0	0	0	0
CCCNC(=S)N1CCC(NC(=O)C2CCCCC2)CC1	0	0	0	0	10
SMILES	Autophagy HCS	Insulin prom up	MT stabilize HCS	bCat nuc transl	Wee1 degr inh
COc1ccc2nc3oc(C(=O)Nc4ccc(OC)c(OC)c4)cc3cc2c1	0	0	0	-	8.9
CCN1CCN(C(=S)Nc2cc(S(=O)(=O)N(CC)CC)ccc2C)CC1	0	0	0	0	0
CCOc1ccccc1NC(=O)c1c(NC(=O)CNCc2ccco2)sc2c1CCC2	-	0	-	0	-
Cc1cc(NS(=O)(=O)c2ccc(NC(=O)c3ccco3)cc2)no1	+	0	0	0	0
CN1/C(=C\C=Nc2ccc3ccccc3c2)C(C)(C)c2ccccc21	+	0	0	0	0
CC(C)OC(=O)c1ccc(NC(=O)C2C3CC4OC(=O)C2C4C3)cc1 (stereo not given)	0	0	0	0	9.8
CCN(CC(=O)NCc1ccccc1Cl)CC(=O)Nc1c(F)cccc1F	-	0	-	0	9.5
CN(C(=O)C(Cl)Cl)C1CC2C=CC1C2 (stereo not given)	-	0	-	0	10.8
O=C(NCCCCc1ccccc1)C1CC(c2ccccc2C(F)(F)F)=NO1 (stereo not given)	-	0	-	0	-
COc1ccc(NS(=O)(=O)c2cc(N/C(=N\S(=O)(=O)c3ccccc3)c3ccc(F)cc3)ccc2Cl)cc1	0	0	12.4	-	0
O=C(CN1CCC(NC(=O)c2ccco2)CC1)Nc1cccc2ccccc12	0	0	0	0	0
CC(=O)Nc1nc2ccccc2n1CCN1CCOCC1	0	0	0	0	0
c1ccc(-c2cn3nc(-c4ccccc4)cnc3n2)cc1	+	0	0	0	0
O=S(=O)(c1ccc2ccccc2c1)N1CCN(C(=S)Nc2ccc(F)c(Cl)c2)CC1	0	0	0	0	0
C(#CCN1CCCC1)CC(c1ccccc1)c1ccccc1	0	0	0	0	0
CC1CCN(C(=O)CCc2ccc(S(=O)(=O)NC(C)C)cc2)CC1	0	-	0	0	0
O=S(Cc1ccc(Cl)cc1)CC(O)(c1ccccc1)c1ccccc1 (stereo not given)	0	0	33	0	0
CC(=O)Oc1ccc2c(=O)c(Oc3ccccc3)coc2c1OC(C)=O	+	0	0	0	0
CCN(CC)c1ccc(/C=N\NC(=O)c2cccc3cc[nH]c23)cc1	-	0	-	0	0
O=C(Nc1cc(=O)[nH]c(=O)[nH]1)c1cccc(Br)c1	0	0	25	0	0
COc1ccc(C2c3c(ccc4ccccc34)Oc3ncn4nc(-c5ccco5)nc4c32)cc1 (stereo not given)	0	0	0	0	0
NC(=S)NNC(=O)c1cccc(Br)c1	0	-	0	0	0
Cc1nnc(SCC(=O)NNC(=O)c2ccc(Br)cc2)n1C	0	0	0	0	0
Cc1cccc(Nc2nc(-c3cccs3)cs2)n1	0	-	0	0	18.3
O=C(/C=C/c1cn(CC(O)CN2CCCCC2)c2ccccc12)c1ccccc1 (stereo not given)	-	0	-	0	0
SMILES	Autophagy HCS	Insulin prom up	MT stabilize HCS	bCat nuc transl	Wee1 degr inh
CCn1c(=O)c(C2=NS(=O)(=O)c3ccccc3N2)c(O)c2ccccc21	-	0	-	0	-
CCOc1cc(/C=N\NC(=O)Cc2ccccc2)ccc1OCC(=O)Nc1ccc(C)c(C)c1	0	0	0	0	0
COc1cc(S(=O)(=O)Nc2cccc(C)c2)ccc1N=Cc1c(C)[nH]n(-c2ccccc2)c1=O	0	0	18.3	0	0
CSc1nc(Cl)c(Cc2ccc(OC(C)C)cc2)c(N(C)C)n1	0	0	0	0	0
Cc1c(C(=O)NCCc2ccccc2)oc2ccc(S(=O)(=O)N3CCC4(CC3)OCCO4)cc12	0	0	0	0	9.5
CSc1ccc(-c2nnn(CC(=O)NCc3ccccc3)n2)cc1	0	0	0	0	0
Cn1cc(/C=C2\SC(=O)N(c3ccccc3)C2=O)c2ccccc21	+	0	0	0	0
COc1ccc(CNC(=O)C2CC(c3ccc(F)cc3)=NO2)cc1 (stereo not given)	0	0	0	0	0
